Experiments:
[1] = In vitro plasma stability / metabolite identification; type: in vitro ADME; settings: 10 μM, 37 °C, 60 min incubation
How it was run: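 Mouse plasma was spiked at 10 μM and shaken at 37 °C. Triplicate aliquots at 0 and 60 min were quenched with 2 volumes of ice-cold acetonitrile containing 5 μM losartan, then centrifuged at 12000g for 10 min. Supernatant was diluted 1:1 with water. Parent loss and metabolites were tracked by C18 LC–ESI-TOF MS.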

[2] = cited from earlier work
[3] = Plasma levels of 1 after single oral dose in mice; type: in vivo, mouse; settings: dose equivalent of 10 mg/kg of 1, plasma 30 min after administration
How it was run: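 Male CD-1 mice (25–30 g) got a single oral dose of 10 mg/kg parent equivalent in 50 mM HEPES-buffered saline, pH 7.4, made the same day. At 30 min, mice were killed with pentobarbital and blood taken by cardiac puncture into heparin. Plasma (200g, 15 min; stored −80 °C) was assayed by C18 LC-MS/MS, parent transition 279.986 > 203.066/247.173, losartan internal standard. Mean ± SEM, n = 3.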

[4] = test system: rat chronic constriction injury model of neuropathic pain; assay: Chronic constrictive injury; type: in vivo; settings: rat CCI
How it was run: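 Male Sprague–Dawley rats (200–250 g, n = 10–15/group) received four loose chromic gut ligatures, 1 mm apart, on the sciatic nerve. From day 10 post-surgery, hind-paw withdrawal latency to a plantar thermal stimulus was read to 0.1 s (normal response within 15 s). Difference score: nonligated minus ligated. Sessions twice weekly, 3 days apart. Daily oral gavage, 1 h pre-test. Gabapentin 50/100 mg/kg po as control. Student's t-test.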

[5] = target: rhGCPII (Homo sapiens, UniProt Q04609); assay: GCPII radioenzymatic inhibition assay with 3H-NAAG; type: biochemical; settings: relative to compound 1
How it was run: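 Recombinant human GCPII was started with a mix of 0.31 μM NAAG plus 15 nM 3H-NAAG (concentrations in the added mix). After 20 min, the reaction was stopped with 200 mM potassium phosphate, 50 mM EDTA and 2 mM β-mercaptoethanol, pH 7.4. Released glutamate was isolated by ion exchange and counted by scintillation. IC50 was fitted from inhibition curves.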

[6] = Stability under GCPII enzyme assay conditions; type: physicochemical; settings: 30 m in aqueous buffer; pH 8.0

rhGCPII, sequence (Q04609 whole entry): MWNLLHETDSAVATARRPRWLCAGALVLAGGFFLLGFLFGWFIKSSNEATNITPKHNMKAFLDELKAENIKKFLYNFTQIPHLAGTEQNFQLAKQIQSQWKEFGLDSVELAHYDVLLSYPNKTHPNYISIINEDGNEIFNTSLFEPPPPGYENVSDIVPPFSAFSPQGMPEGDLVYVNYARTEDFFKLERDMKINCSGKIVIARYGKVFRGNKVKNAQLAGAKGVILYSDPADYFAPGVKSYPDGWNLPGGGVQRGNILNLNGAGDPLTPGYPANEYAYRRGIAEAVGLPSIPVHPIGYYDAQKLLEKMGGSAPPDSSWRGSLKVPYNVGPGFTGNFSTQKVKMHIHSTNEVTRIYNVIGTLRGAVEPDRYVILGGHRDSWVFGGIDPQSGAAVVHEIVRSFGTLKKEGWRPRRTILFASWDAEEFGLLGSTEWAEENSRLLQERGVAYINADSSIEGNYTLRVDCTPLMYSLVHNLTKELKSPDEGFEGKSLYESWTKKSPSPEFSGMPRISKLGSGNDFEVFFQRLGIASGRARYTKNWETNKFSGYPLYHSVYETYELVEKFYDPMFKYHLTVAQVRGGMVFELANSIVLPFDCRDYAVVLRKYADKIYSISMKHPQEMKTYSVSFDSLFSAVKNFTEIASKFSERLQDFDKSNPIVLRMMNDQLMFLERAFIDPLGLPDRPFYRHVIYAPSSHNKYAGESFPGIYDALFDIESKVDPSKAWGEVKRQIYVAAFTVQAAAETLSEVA

| Compound | stability / bioconversion in mouse plasma (in words) [1] | plasma levels of 1 following oral administration of prodrug (in words) [3] | other results |
| --- | --- | --- | --- |
| O=C(CCC(Cc1ccc(C(=O)O)cc1)C(=O)O)NO (stereo not drawn) [Compound 1, 4-Carboxy-α-[3-(hydroxyamino)-3-oxopropyl]-benzenepropanoic acid] | completely stable |  | distribution to sciatic nerves (in words) [2]: good distribution to sciatic nerves |
| CC(=O)ONC(=O)CCC(Cc1ccc(C(=O)O)cc1)C(=O)O (stereo not shown) [Compound 7, 4-(5-(Acetoxyamino)-2-carboxy-5-oxopentyl)benzoic Acid] |  | equal or higher |  |
| CC(=O)Oc1ccc(CONC(=O)CCC(Cc2ccc(C(=O)O)cc2)C(=O)O)cc1 (stereo not shown) [Compound 12, 4-(5-(((4-Acetoxybenzyl)oxy)amino)-2-carboxy-5-oxopentyl)-benzoic Acid] | complete conversion of prodrug 12 to 1 | equal or higher | effect on absolute latency of the sham operated side ([4]; 4.6 mg/kg/day po): no significant effect; first day of significantly reduced thermal hyperalgesia ([4]; 12 at 4.6 mg/kg/day po (3 mg/kg equivalent of 1)): 4 days |
| Cc1oc(=O)oc1CONC(=O)CCC(Cc1ccc(C(=O)O)cc1)C(=O)O (stereo not shown) [Compound 17, 4-(2-Carboxy-5-(((5-methyl-2-oxo-1,3-dioxol-4-yl)methoxy)-amino)-5-oxopentyl)benzoic Acid] |  | equal or higher | fold less potency compared to 1 (GCPII inhibition) [5]: 12 fold; stability under GCPII enzyme assay conditions (in words) [6]: partial hydrolysis to 1 |
| CCOC(=O)c1ccc(CC(CCC(=O)NOCc2ccc(OC(C)=O)cc2)C(=O)O)cc1 (stereo not shown) [Compound 23, 5-(((4-Acetoxybenzyl)oxy)amino)-2-(4-(ethoxycarbonyl)benzyl)-5-oxopentanoic Acid] | not converted into 1 |  |  |
| CC(=O)Oc1ccc(CONC(=O)CCC(Cc2ccc(C(=O)OCOC(=O)OC(C)C)cc2)C(=O)O)cc1 (stereo not shown) [Compound 30, 5-(((4-Acetoxybenzyl)oxy)amino)-2-(4-((((isopropoxycarbonyl)-oxy)methoxy)carbonyl)benzyl)-5-oxopentanoic Acid] | completely hydrolyzed |  |  |
| NCC1(CC(=O)O)CCCCC1 [gabapentin, reference compound] |  |  | reversal of allodynia (positive control) ([4]; 100 mg/kg po daily, maintained throughout the dosing period): significantly reversed allodynia |

Source: paper PMC5795597 (Journal of medicinal chemistry, 2017)
